From ChEMBL document CHEMBL1154962, “Novel 6-N-arylcarboxamidopyrazolo[4,3-d]pyrimidin-7-one derivatives as potential anti-cancer agents” (2010)

Columns and labels:
[1] = system: HT-29; test: Cytotoxicity against human HT-29 cells at 100 uM after 2 days by sulforhodamine B assay; type: functional; conditions: HT-29, 48 h
Outline: (§1)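 Five human cancer lines (HT-29, DU-145, A-549, SK-MEL-2, SK-OV-3) seeded at 3–7 × 10³ cells/well; compounds at 100 µM added in duplicate; 37 °C, 5% CO₂, two days. Fixed with formalin, SRB stained, washed with 1% acetic acid, dye solubilized in 10 mM unbuffered Tris base; OD at 520 nm. Read-out is % inhibition.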

[2] = system: DU-145; test: Cytotoxicity against human DU145 cells at 100 uM after 2 days by sulforhodamine B assay; type: functional; conditions: DU-145, 48 h; outline: as §1
[3] = system: A549; test: Cytotoxicity against human A549 cells at 100 uM after 2 days by sulforhodamine B assay; type: functional; conditions: A549, 48 h; outline: as §1
[4] = system: SK-MEL-2; test: Cytotoxicity against human SK-MEL-2 cells at 100 uM after 2 days by sulforhodamine B assay; type: functional; conditions: SK-MEL-2, 48 h; outline: as §1
[5] = system: SK-OV-3; test: Cytotoxicity against human SKOV3 cells at 100 uM after 2 days by sulforhodamine B assay; type: functional; conditions: SK-OV-3, 48 h; outline: as §1
[6] = system: HT-29; test: Growth inhibition of human HT-29 cells after 2 days by MTT assay; type: functional; conditions: HT-29, 48 h
Outline: (§2)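 HT-29 and DU-145 cells seeded at 5 × 10⁴ cells/mL; serial concentrations added in duplicate; 37 °C, 5% CO₂, two days. MTT dye (Cell Titer96) for up to 4 h at 37 °C, then solubilization/stop mix overnight at room temperature; OD at 570 nm. GI₅₀ = concentration giving 50% growth inhibition; mean ± SEM of three or more experiments; doxorubicin as internal standard.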

[7] = system: DU-145; test: Growth inhibition of human DU145 cells after 2 days by MTT assay; type: functional; conditions: DU-145, 48 h; outline: as §2
[8] = target: T1, Aurora kinase A (Homo sapiens) (UniProt O14965); test: Inhibition of human Aurora A at 10 uM
T1 sequence (whole entry): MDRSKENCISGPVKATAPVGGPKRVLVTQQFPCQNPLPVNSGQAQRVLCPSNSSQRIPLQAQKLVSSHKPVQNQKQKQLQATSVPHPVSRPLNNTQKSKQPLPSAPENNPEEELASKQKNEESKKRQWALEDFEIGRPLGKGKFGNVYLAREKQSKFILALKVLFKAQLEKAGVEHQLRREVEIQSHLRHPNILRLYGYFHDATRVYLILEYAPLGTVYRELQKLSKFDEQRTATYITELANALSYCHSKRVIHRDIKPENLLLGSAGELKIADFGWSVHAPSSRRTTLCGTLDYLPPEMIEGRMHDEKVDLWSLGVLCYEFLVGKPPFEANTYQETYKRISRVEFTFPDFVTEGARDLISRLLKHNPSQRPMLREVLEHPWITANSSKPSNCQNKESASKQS

[9] = target: Glycogen synthase kinase-3 beta (Homo sapiens) (UniProt P49841); test: Inhibition of human GSK3-beta at 10 uM
Chain of Glycogen synthase kinase-3 beta (Homo sapiens) (P49841 whole entry, looked up): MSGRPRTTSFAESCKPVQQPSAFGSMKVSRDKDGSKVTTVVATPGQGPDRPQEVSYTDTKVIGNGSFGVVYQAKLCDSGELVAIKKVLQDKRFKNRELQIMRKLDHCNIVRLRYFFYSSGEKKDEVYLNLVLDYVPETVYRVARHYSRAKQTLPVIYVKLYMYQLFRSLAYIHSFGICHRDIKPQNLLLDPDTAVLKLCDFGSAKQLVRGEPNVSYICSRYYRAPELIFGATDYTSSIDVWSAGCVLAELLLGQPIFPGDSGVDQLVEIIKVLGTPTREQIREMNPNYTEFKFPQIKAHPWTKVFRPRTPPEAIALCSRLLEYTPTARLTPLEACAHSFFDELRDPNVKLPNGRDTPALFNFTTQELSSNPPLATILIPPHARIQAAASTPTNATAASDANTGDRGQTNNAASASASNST

[10] = target: Epidermal growth factor receptor (Homo sapiens) (UniProt P00533); test: Inhibition of human EGFR assessed as remaining enzyme activity at 10 uM; values are per cent of control
Chain of Epidermal growth factor receptor (Homo sapiens) (P00533 whole entry): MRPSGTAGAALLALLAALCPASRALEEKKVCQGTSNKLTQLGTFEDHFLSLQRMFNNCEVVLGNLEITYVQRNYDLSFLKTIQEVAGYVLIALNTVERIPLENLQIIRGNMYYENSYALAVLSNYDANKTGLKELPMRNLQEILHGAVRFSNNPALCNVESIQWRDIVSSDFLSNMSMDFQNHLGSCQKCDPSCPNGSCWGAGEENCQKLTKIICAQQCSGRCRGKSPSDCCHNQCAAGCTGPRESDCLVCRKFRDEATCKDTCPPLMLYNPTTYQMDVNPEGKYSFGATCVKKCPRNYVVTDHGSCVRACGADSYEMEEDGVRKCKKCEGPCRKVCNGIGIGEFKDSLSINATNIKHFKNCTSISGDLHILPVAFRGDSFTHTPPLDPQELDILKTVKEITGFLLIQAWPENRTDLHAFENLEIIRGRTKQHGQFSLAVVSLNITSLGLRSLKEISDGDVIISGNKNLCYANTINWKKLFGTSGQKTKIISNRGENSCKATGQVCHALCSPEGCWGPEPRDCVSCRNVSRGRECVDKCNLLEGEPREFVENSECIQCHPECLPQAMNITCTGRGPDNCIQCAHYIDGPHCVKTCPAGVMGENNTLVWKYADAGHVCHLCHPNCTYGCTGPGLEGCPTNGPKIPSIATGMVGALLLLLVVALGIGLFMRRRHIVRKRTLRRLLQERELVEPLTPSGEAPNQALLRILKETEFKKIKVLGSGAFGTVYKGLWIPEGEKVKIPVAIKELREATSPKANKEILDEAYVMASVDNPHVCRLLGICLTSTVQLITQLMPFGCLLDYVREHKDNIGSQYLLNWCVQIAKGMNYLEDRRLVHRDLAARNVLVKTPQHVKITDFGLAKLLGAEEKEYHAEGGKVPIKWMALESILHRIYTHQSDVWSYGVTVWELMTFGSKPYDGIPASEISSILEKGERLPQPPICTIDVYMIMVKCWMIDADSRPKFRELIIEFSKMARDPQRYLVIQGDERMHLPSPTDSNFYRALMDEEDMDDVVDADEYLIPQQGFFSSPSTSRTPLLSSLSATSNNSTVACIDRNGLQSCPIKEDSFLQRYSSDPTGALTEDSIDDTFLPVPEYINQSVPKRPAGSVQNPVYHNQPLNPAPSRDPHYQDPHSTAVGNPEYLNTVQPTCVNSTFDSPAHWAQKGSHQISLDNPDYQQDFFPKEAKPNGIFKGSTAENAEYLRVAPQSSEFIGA

[11] = target: T1, Aurora kinase A (Homo sapiens); test: Inhibition of human Aurora A assessed as remaining enzyme activity at 10 uM; values are per cent of control
[12] = target: Glycogen synthase kinase-3 beta (Homo sapiens) (UniProt P49841); test: Inhibition of human GSK3-beta assessed as remaining enzyme activity at 10 uM; values are per cent of control
[13] = target: Platelet-derived growth factor receptor alpha (Homo sapiens) (UniProt P16234); test: Inhibition of human PDGFRalpha assessed as remaining enzyme activity at 10 uM; values are per cent of control
Chain of Platelet-derived growth factor receptor alpha (Homo sapiens) (P16234 whole entry): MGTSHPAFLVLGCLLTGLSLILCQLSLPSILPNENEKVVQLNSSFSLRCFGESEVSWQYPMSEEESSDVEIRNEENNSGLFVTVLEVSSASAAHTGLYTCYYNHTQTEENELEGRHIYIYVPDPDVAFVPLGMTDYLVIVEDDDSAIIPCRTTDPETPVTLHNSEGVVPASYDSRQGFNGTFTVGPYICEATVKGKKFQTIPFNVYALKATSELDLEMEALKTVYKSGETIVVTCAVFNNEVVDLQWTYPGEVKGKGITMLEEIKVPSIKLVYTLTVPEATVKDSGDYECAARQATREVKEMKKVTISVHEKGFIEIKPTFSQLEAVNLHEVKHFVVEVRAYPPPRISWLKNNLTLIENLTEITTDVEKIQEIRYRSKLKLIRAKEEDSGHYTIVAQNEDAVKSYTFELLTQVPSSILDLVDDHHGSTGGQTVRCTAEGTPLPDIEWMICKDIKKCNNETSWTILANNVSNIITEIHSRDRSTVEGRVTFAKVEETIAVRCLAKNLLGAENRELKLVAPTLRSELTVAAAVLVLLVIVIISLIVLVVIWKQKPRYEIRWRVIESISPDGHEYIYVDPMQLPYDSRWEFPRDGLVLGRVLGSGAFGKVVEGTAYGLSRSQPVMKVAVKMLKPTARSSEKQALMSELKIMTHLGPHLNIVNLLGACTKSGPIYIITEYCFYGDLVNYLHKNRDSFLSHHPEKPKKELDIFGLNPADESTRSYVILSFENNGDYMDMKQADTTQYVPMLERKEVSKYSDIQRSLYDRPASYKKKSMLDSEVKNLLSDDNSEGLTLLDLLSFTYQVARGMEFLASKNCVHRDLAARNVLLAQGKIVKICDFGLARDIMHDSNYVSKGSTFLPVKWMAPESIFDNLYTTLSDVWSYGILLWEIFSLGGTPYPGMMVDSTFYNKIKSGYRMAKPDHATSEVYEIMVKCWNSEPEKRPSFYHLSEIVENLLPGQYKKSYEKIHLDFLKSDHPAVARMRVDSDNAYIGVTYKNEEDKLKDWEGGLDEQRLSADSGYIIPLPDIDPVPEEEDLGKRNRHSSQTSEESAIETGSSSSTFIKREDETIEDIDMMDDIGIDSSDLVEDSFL

| Structure (SMILES) | inhibition at 100 µM [1] [%] | inhibition at 100 µM [2] [%] | inhibition at 100 µM [3] [%] | inhibition at 100 µM [4] [%] | inhibition at 100 µM [5] [%] | GI50 [6] [µM] | GI50 [7] [µM] | inhibition [8] [%] | inhibition [9] [%] | residual activity [10] [%] | residual activity [11] [%] | residual activity [12] [%] | residual activity [13] [%] |
| --- | --- | --- | --- | --- | --- | --- | --- | --- | --- | --- | --- | --- | --- |
| O=C(Nn1c(-c2cccc([N+](=O)[O-])c2)nc2c(-c3ccc(F)cc3)n[nH]c2c1=O)c1cccnc1 | 24.7 | 24.9 | 28.8 | 24.5 | 19.3 |  |  |  |  |  |  |  |  |
| O=C(Cc1ccccc1)Nn1c(CC2CCCCC2)nc2c(-c3ccc(Cl)cc3)n[nH]c2c1=O | 85.5 | 79.8 |  |  |  | 6.39 | 15.1 | 74 | 89 | 113 | 26 | 11 | 77 |
| CCCCc1nc2c(-c3ccc(Cl)cc3)n[nH]c2c(=O)n1NC(=O)c1ccccc1 | 89.5 | 93 |  |  |  | 0.71 | 29.1 | 84 | 89 | 86 | 16 | 11 | 105 |
| O=C(Nn1c(-c2cccc([N+](=O)[O-])c2)nc2c(-c3cccs3)n[nH]c2c1=O)c1cccnc1 | 3.9 | 32.8 | 10.2 | 3.26 |  |  |  |  |  |  |  |  |  |
| O=C(Nn1c(-c2cccc([N+](=O)[O-])c2)nc2c(CCc3ccccc3)n[nH]c2c1=O)c1cccnc1 | 20.1 | 22.5 | 19 | 28.5 | 30.1 |  |  |  |  |  |  |  |  |
| COc1cccc(-c2nc3c(-c4ccco4)n[nH]c3c(=O)n2NC(=O)c2cccnc2)c1 | 12.8 | 30.1 | 14.9 | 34.1 | 25 |  |  |  |  |  |  |  |  |
| O=C(Nn1c(CCC2CCCC2)nc2c(-c3ccc(Cl)cc3)n[nH]c2c1=O)c1ccccc1 | 87.3 | 89.6 |  |  |  | 1.8 | 10.2 |  |  |  |  |  |  |
| O=C(Nn1c(-c2cccc([N+](=O)[O-])c2)nc2c(CCc3ccccc3)n[nH]c2c1=O)c1ccccc1 | 89.7 | 92.5 | 73.9 | 92 |  |  |  |  |  |  |  |  |  |
| CCCc1n[nH]c2c(=O)n(NC(=O)c3ccccc3)c(-c3cccc([N+](=O)[O-])c3)nc12 | 18.7 | 27.8 | 33.2 | 22.9 | 28.8 |  |  |  |  |  |  |  |  |
| O=C(Nn1c(CCc2ccccc2)nc2c(-c3ccc(Cl)cc3)n[nH]c2c1=O)c1ccccc1 | 86.5 | 85.6 |  |  |  | 23.4 | 86.7 |  |  |  |  |  |  |
| COc1cccc(-c2nc3c(-c4ccco4)n[nH]c3c(=O)n2NC(=O)c2ccccc2)c1 | 49.8 | 50.5 | 53.8 | 43.2 | 35.2 |  |  |  |  |  |  |  |  |
| CCCc1n[nH]c2c(=O)n(NC(=O)c3ccccc3)c(-c3cccc(OC)c3)nc12 | 6.27 | 23.6 | 20.7 | 16.7 | 9.96 |  |  |  |  |  |  |  |  |
| COc1cccc(-c2nc3c(-c4ccc(Cl)cc4)n[nH]c3c(=O)n2NC(=O)c2ccncc2)c1 | 46 | 54.4 | 46 | 39.6 | 42.5 |  |  |  |  |  |  |  |  |
| CC(C)(C)c1ccc(C(=O)Nn2c(CCC3CCCC3)nc3c(-c4ccc(Cl)cc4)n[nH]c3c2=O)cc1 | 76.8 | 64.2 |  |  |  | 20.6 | 21.5 |  |  |  |  |  |  |
| CC(C)(C)c1ccc(C(=O)Nn2c(CC3CCCCC3)nc3c(-c4ccc(Cl)cc4)n[nH]c3c2=O)cc1 | 72.3 | 65.2 |  |  |  | 1.06 | > 100 |  |  |  |  |  |  |
| CCCc1n[nH]c2c(=O)n(NC(=O)c3ccncc3)c(-c3cccc([N+](=O)[O-])c3)nc12 | -0.83 | 15.1 | 9.95 | 14.2 | 15.1 |  |  |  |  |  |  |  |  |
